In ChEMBL document CHEMBL3808307, “Triazolylthioacetamide: A Valid Scaffold for the Development of New Delhi Metallo-β-Lactmase-1 (NDM-1) Inhibitors” (ACS Med Chem Lett, 2016):
pIC50, pKi: −log10 of the molar value. Activity calls are given as the source filed them. The rule behind the calls is not given here.

target: T1, Metallo-beta-lactamase type 2 (Klebsiella pneumoniae, UniProt C7C422); assay: Inhibition of Klebsiella pneumoniae metallo-beta-lactamase NDM-1 expressed in Escherichia coli BL21(DE3) cells preincubated for 60 min followed by addition of cefazolin as substrate by spectrometry method
How it was run: (§1)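 Purified recombinant MβL preincubated with inhibitor for 60 min, then hydrolysis followed by UV spectrometry. Substrate was cefazolin, or imipenem for ImiS, at 26–160 μM. Inhibitor ranged 15 nM to 10 μM. IC50 was the concentration giving a 50% drop in enzyme activity, calculated from kinetic data.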

T1 sequence (C7C422 whole entry): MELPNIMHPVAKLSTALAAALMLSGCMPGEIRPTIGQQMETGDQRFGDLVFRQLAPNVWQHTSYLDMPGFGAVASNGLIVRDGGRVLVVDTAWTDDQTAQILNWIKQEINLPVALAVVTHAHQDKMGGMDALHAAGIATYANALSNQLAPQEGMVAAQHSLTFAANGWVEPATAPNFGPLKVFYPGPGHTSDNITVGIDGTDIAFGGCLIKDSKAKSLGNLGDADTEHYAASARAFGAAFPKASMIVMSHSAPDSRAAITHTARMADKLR

pIC50 | SMILES
6.80 | CCCCc1ccc(NC(=O)CSc2nnc(-c3ccccc3N)[nH]2)cc1
6.00 | CCc1ccccc1NC(=O)CSc1nnc(-c2ccccc2)[nH]1
6.01 | O=C(CSc1nnc(-c2ccccc2O)[nH]1)Nc1ccccc1Cl
6.21 | Nc1ccccc1-c1nnc(SCC(=O)Nc2ccccc2Cl)[nH]1
5.82 | CCc1ccccc1NC(=O)CSc1nnc(-c2ccc(O)cc2)[nH]1
5.72 | Cc1ccccc1NC(=O)CSc1nnc(-c2ccccc2N)[nH]1
6.03 | CCc1ccccc1NC(=O)CSc1nnc(-c2ccccc2O)[nH]1
6.48 | Nc1ccccc1-c1nnc(SCC(=O)Nc2ccccc2)[nH]1
6.64 | Nc1ccccc1-c1nnc(SCC(=O)Nc2cccc(Cl)c2)[nH]1
6.80 | Cc1ccccc1NC(=O)CSc1nnc(-c2ccccc2O)[nH]1
6.35 | CCc1ccccc1NC(=O)CSc1nnc(-c2ccccc2N)[nH]1

The next lines start with the molecule.

SMILES | pIC50
O=C(CSc1nnc(-c2ccccc2)[nH]1)Nc1ccccc1Cl | 6.46
O=C(CSc1nnc(-c2ccccc2)[nH]1)Nc1cccc(Cl)c1 | 6.16
O=C(CSc1nnc(-c2ccccc2O)[nH]1)Nc1cccc(Cl)c1 | 6.80
CCCCc1ccc(NC(=O)CSc2nnc(-c3ccc(O)cc3)[nH]2)cc1 | 6.32
CCCCc1ccc(NC(=O)CSc2nnc(-c3ccccc3O)[nH]2)cc1 | 6.80
CCCCc1ccc(NC(=O)CSc2nnc(-c3ccccc3)[nH]2)cc1 | 6.82
O=C(CSc1nnc(-c2ccccc2)[nH]1)Nc1ccccc1 | 6.77
O=C(CSc1nnc(-c2ccc(O)cc2)[nH]1)Nc1ccccc1 | 5.92
O=C(CSc1nnc(-c2ccc(O)cc2)[nH]1)Nc1cccc(Cl)c1 | 6.43
O=C(CSc1nnc(-c2ccccc2O)[nH]1)Nc1ccccc1 | 6.38
Cc1ccccc1NC(=O)CSc1nnc(-c2ccc(O)cc2)[nH]1 | 6.01
O=C(CSc1nnc(-c2ccc(O)cc2)[nH]1)Nc1ccccc1Cl | 6.28
Cc1ccccc1NC(=O)CSc1nnc(-c2ccccc2)[nH]1 | 6.72

target: Metallo-beta-lactamase type 2 (Bacteroides fragilis) (UniProt P25910); assay: Inhibition of Bacteroides fragilis CcrA metallo-beta-lactamase up to 10 uM preincubated for 60 min followed by addition of cefazolin as substrate by spectrometry method; how it was run: as §1
Sequence (P25910 whole entry): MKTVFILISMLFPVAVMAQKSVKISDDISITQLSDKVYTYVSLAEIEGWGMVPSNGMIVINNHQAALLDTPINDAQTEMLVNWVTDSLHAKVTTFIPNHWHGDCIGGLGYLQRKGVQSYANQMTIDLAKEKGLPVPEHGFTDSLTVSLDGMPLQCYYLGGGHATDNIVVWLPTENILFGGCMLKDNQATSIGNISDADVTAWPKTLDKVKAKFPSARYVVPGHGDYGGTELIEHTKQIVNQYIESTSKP

inhibition | SMILES
inactive | CCCCc1ccc(NC(=O)CSc2nnc(-c3ccccc3N)[nH]2)cc1
inactive | CCc1ccccc1NC(=O)CSc1nnc(-c2ccccc2)[nH]1
inactive | O=C(CSc1nnc(-c2ccccc2O)[nH]1)Nc1ccccc1Cl
inactive | Nc1ccccc1-c1nnc(SCC(=O)Nc2ccccc2Cl)[nH]1
inactive | CCc1ccccc1NC(=O)CSc1nnc(-c2ccc(O)cc2)[nH]1
inactive | Cc1ccccc1NC(=O)CSc1nnc(-c2ccccc2N)[nH]1
inactive | CCc1ccccc1NC(=O)CSc1nnc(-c2ccccc2O)[nH]1
inactive | Nc1ccccc1-c1nnc(SCC(=O)Nc2ccccc2)[nH]1
inactive | Nc1ccccc1-c1nnc(SCC(=O)Nc2cccc(Cl)c2)[nH]1
inactive | Cc1ccccc1NC(=O)CSc1nnc(-c2ccccc2O)[nH]1
inactive | CCc1ccccc1NC(=O)CSc1nnc(-c2ccccc2N)[nH]1

The next lines start with the molecule.

SMILES | inhibition
O=C(CSc1nnc(-c2ccccc2)[nH]1)Nc1ccccc1Cl | inactive
O=C(CSc1nnc(-c2ccccc2)[nH]1)Nc1cccc(Cl)c1 | inactive
O=C(CSc1nnc(-c2ccccc2O)[nH]1)Nc1cccc(Cl)c1 | inactive
CCCCc1ccc(NC(=O)CSc2nnc(-c3ccc(O)cc3)[nH]2)cc1 | inactive
CCCCc1ccc(NC(=O)CSc2nnc(-c3ccccc3O)[nH]2)cc1 | inactive
CCCCc1ccc(NC(=O)CSc2nnc(-c3ccccc3)[nH]2)cc1 | inactive
O=C(CSc1nnc(-c2ccccc2)[nH]1)Nc1ccccc1 | inactive
O=C(CSc1nnc(-c2ccc(O)cc2)[nH]1)Nc1ccccc1 | inactive
O=C(CSc1nnc(-c2ccc(O)cc2)[nH]1)Nc1cccc(Cl)c1 | inactive
O=C(CSc1nnc(-c2ccccc2O)[nH]1)Nc1ccccc1 | inactive
Cc1ccccc1NC(=O)CSc1nnc(-c2ccc(O)cc2)[nH]1 | inactive
O=C(CSc1nnc(-c2ccc(O)cc2)[nH]1)Nc1ccccc1Cl | inactive
Cc1ccccc1NC(=O)CSc1nnc(-c2ccccc2)[nH]1 | inactive

system: Aeromonas veronii bv. sobria; assay: Inhibition of Aeromonas veronii bv. sorbia Metallo-beta-lactamase ImiS up to 10 uM preincubated for 60 min followed by addition of imipenem as substrate by spectrometry method; how it was run: as §1

inhibition | SMILES
inactive | CCCCc1ccc(NC(=O)CSc2nnc(-c3ccccc3N)[nH]2)cc1
inactive | CCc1ccccc1NC(=O)CSc1nnc(-c2ccccc2)[nH]1
inactive | O=C(CSc1nnc(-c2ccccc2O)[nH]1)Nc1ccccc1Cl
inactive | Nc1ccccc1-c1nnc(SCC(=O)Nc2ccccc2Cl)[nH]1
inactive | CCc1ccccc1NC(=O)CSc1nnc(-c2ccc(O)cc2)[nH]1
inactive | Cc1ccccc1NC(=O)CSc1nnc(-c2ccccc2N)[nH]1
inactive | CCc1ccccc1NC(=O)CSc1nnc(-c2ccccc2O)[nH]1
inactive | Nc1ccccc1-c1nnc(SCC(=O)Nc2ccccc2)[nH]1
inactive | Nc1ccccc1-c1nnc(SCC(=O)Nc2cccc(Cl)c2)[nH]1
inactive | Cc1ccccc1NC(=O)CSc1nnc(-c2ccccc2O)[nH]1
inactive | CCc1ccccc1NC(=O)CSc1nnc(-c2ccccc2N)[nH]1

Continued, molecule first:

SMILES | inhibition
O=C(CSc1nnc(-c2ccccc2)[nH]1)Nc1ccccc1Cl | inactive
O=C(CSc1nnc(-c2ccccc2)[nH]1)Nc1cccc(Cl)c1 | inactive
O=C(CSc1nnc(-c2ccccc2O)[nH]1)Nc1cccc(Cl)c1 | inactive
CCCCc1ccc(NC(=O)CSc2nnc(-c3ccc(O)cc3)[nH]2)cc1 | inactive
CCCCc1ccc(NC(=O)CSc2nnc(-c3ccccc3O)[nH]2)cc1 | inactive
CCCCc1ccc(NC(=O)CSc2nnc(-c3ccccc3)[nH]2)cc1 | inactive
O=C(CSc1nnc(-c2ccccc2)[nH]1)Nc1ccccc1 | inactive
O=C(CSc1nnc(-c2ccc(O)cc2)[nH]1)Nc1ccccc1 | inactive
O=C(CSc1nnc(-c2ccc(O)cc2)[nH]1)Nc1cccc(Cl)c1 | inactive
O=C(CSc1nnc(-c2ccccc2O)[nH]1)Nc1ccccc1 | inactive
Cc1ccccc1NC(=O)CSc1nnc(-c2ccc(O)cc2)[nH]1 | inactive
O=C(CSc1nnc(-c2ccc(O)cc2)[nH]1)Nc1ccccc1Cl | inactive
Cc1ccccc1NC(=O)CSc1nnc(-c2ccccc2)[nH]1 | inactive

system: Stenotrophomonas maltophilia; assay: Inhibition of Stenotrphomonas maltophilia metallo-beta-lactamase L1 up to 10 uM preincubated for 60 min followed by addition of cefazolin as substrate by spectrometry method; how it was run: as §1

inhibition | SMILES
inactive | CCCCc1ccc(NC(=O)CSc2nnc(-c3ccccc3N)[nH]2)cc1
inactive | CCc1ccccc1NC(=O)CSc1nnc(-c2ccccc2)[nH]1
inactive | O=C(CSc1nnc(-c2ccccc2O)[nH]1)Nc1ccccc1Cl
inactive | Nc1ccccc1-c1nnc(SCC(=O)Nc2ccccc2Cl)[nH]1
inactive | CCc1ccccc1NC(=O)CSc1nnc(-c2ccc(O)cc2)[nH]1
inactive | Cc1ccccc1NC(=O)CSc1nnc(-c2ccccc2N)[nH]1
inactive | CCc1ccccc1NC(=O)CSc1nnc(-c2ccccc2O)[nH]1
inactive | Nc1ccccc1-c1nnc(SCC(=O)Nc2ccccc2)[nH]1
inactive | Nc1ccccc1-c1nnc(SCC(=O)Nc2cccc(Cl)c2)[nH]1
inactive | Cc1ccccc1NC(=O)CSc1nnc(-c2ccccc2O)[nH]1
inactive | CCc1ccccc1NC(=O)CSc1nnc(-c2ccccc2N)[nH]1

Further lines, the molecule ahead of its results:

SMILES | inhibition
O=C(CSc1nnc(-c2ccccc2)[nH]1)Nc1ccccc1Cl | inactive
O=C(CSc1nnc(-c2ccccc2)[nH]1)Nc1cccc(Cl)c1 | inactive
O=C(CSc1nnc(-c2ccccc2O)[nH]1)Nc1cccc(Cl)c1 | inactive
CCCCc1ccc(NC(=O)CSc2nnc(-c3ccc(O)cc3)[nH]2)cc1 | inactive
CCCCc1ccc(NC(=O)CSc2nnc(-c3ccccc3O)[nH]2)cc1 | inactive
CCCCc1ccc(NC(=O)CSc2nnc(-c3ccccc3)[nH]2)cc1 | inactive
O=C(CSc1nnc(-c2ccccc2)[nH]1)Nc1ccccc1 | inactive
O=C(CSc1nnc(-c2ccc(O)cc2)[nH]1)Nc1ccccc1 | inactive
O=C(CSc1nnc(-c2ccc(O)cc2)[nH]1)Nc1cccc(Cl)c1 | inactive
O=C(CSc1nnc(-c2ccccc2O)[nH]1)Nc1ccccc1 | inactive
Cc1ccccc1NC(=O)CSc1nnc(-c2ccc(O)cc2)[nH]1 | inactive
O=C(CSc1nnc(-c2ccc(O)cc2)[nH]1)Nc1ccccc1Cl | inactive
Cc1ccccc1NC(=O)CSc1nnc(-c2ccccc2)[nH]1 | inactive

target: T1, Metallo-beta-lactamase type 2; assay: Mixed type inhibition of Klebsiella pneumoniae metallo-beta-lactamase NDM-1 expressed in Escherichia coli BL21(DE3) cells assessed as hydrolysis of cefazolin preincubated for 60 min followed by addition of cefazolin by Lineweaver-Burk plot analysis
How it was run: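 Purified recombinant NDM-1 preincubated with inhibitor for 60 min. Cefazolin hydrolysis was then followed by UV spectrometry, with substrate varied 26–160 μM and inhibitor at 0, 0.25, 0.5 and 1.0 μM. Mode was taken from Lineweaver–Burk plots. Ki came from replots of slope and intercept […].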

pKi | SMILES
6.31 | CCCCc1ccc(NC(=O)CSc2nnc(-c3ccccc3N)[nH]2)cc1
6.20 | O=C(CSc1nnc(-c2ccc(O)cc2)[nH]1)Nc1cccc(Cl)c1
